From publication PMC4980657 (Journal of medicinal chemistry, 2015)
pKi: −log10 of the molar value. Where two headings read alike, the source gives them in different places.

Legend:
[1] = molecular target: PCP binding site of the NMDA receptor; details: rat brain membranes, cited from earlier work; for pKi: read-out: [3H]TCP Ki; for inhibition (%) of [3H]TCP binding: test ligand at 1.0 μM
[2] = molecular target: PCP binding site of the NMDA receptor; details: read-out: Ki vs [3H]1; cited from earlier work
[3] = molecular target: PCP binding site of the NMDA receptor; details: mean from two experiments, rat brain membranes; for inhibition (%) of [3H]TCP binding: test ligand at 1.0 μM
Outline: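 Outsourced to a contract lab using rat brain membrane suspensions and [3H]TCP as radioligand. Test ligands were first screened at 1 μM for percent inhibition of [3H]TCP binding. […] Values are the mean of two experiments.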

Compound	pKi [1]	inhibition (%) of [3H]TCP binding [1]	pKi [2]	pKi ([3]; read-out: [3H]TCP Ki)	inhibition (%) of [3H]TCP binding [3]
CN(C(N)=Nc1cccc2ccccc12)c1cccc(I)c1 [compound 3, reference compound]	7.50	106%			
CN(C(=N)Nc1cccc2ccccc12)c1cccc(C(F)(F)F)c1 [compound 7, 1-Methyl-3-(naphthalen-1-yl)-1-(3-(trifluoromethyl)phenyl)guanidine]	7.74	107%	8.57		
CN(C(=N)Nc1cccc2ccccc12)c1cc(C(F)(F)F)ccc1F [compound 13, 1-(6-fluoro-3-(trifluoromethyl)phenyl)-1-methyl-3-(naphthalen-1-yl)guanidine]				7.89	91.0%
CN(C(=N)Nc1cc(SCF)ccc1Cl)c1cccc(C(F)(F)F)c1 [compound 46, 3-(2-Chloro-5-(fluoromethylthio)phenyl)-1-methyl-1-(3-(trifluoromethyl)phenyl)guanidine]					57.5%
